From ChEMBL document CHEMBL3046951, “Volatile constituents from the leaves of Callicarpa japonica Thunb. and their antibacterial activities” (2004) come the findings set out here.

Assay type in all cases: functional
One assay relates to Salmonella typhimurium. As to the kind of experiment: Antimicrobial activity against Salmonella enterica subsp. enterica serovar Typhimurium ATCC 14028 assessed as growth inhibition rate at 143.24 mg/l after 72 hr by spectrophotometry. The settings on record: ATCC 14028, 72 h, read-out: GI. In outline:
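Salmonella Typhimurium ATCC 14028 grown in nutrient broth at 30 °C, precultured 24 h, then subcultured 1:100 for 18 h before testing. Single volatile compounds (>95% pure) were added. OD was read every 24 h over 72 h in a Bioscreen C, with 10% Tween 80 as the comparison control.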

Another assay concerns Bacillus cereus. As to the kind of experiment: Antimicrobial activity against Bacillus cereus ATCC 11778 assessed as growth inhibition rate at 143.24 mg/l after 72 hr by spectrophotometry. The following applies: ATCC 11778, 72 h, read-out: GI. The method in brief:
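Pure volatile compounds (purity >95%; one at 90%) were tested against B. cereus ATCC 11778. The strain was grown at 30 °C in nutrient broth for 24 h, then subcultured for 18 h. Optical density was read in a Bioscreen C every 24 h for 72 h, with 10% Tween 80 as the control.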

The subject of the next assay is Escherichia coli. Put plainly: Antimicrobial activity against Escherichia coli O157:H7 ATCC 43894 assessed as growth inhibition rate at 143.24 mg/l after 72 hr by spectrophotometry. The following applies: O157:H7 ATCC 43894, 72 h, read-out: GI.
The next assay has as its system Listeria monocytogenes. Put plainly: Antimicrobial activity against Listeria monocytogenes ATCC 19111 assessed as growth inhibition rate at 143.24 mg/l after 72 hr by spectrophotometry. The following applies: ATCC 19111, 72 h, read-out: GI. In outline:
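L. monocytogenes was grown at 30 °C in tryptic soy broth, subcultured for 18 h, and exposed to pure volatile compounds (>95% purity). Growth was followed by Bioscreen C optical density every 24 h for 72 h against a 10% Tween 80 control.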

The next assay has as its system Staphylococcus aureus. As to the kind of experiment: Antimicrobial activity against Staphylococcus aureus ATCC 25923 assessed as growth inhibition rate at 143.24 mg/l after 72 hr by spectrophotometry. The settings on record: ATCC 25923, 72 h, read-out: GI.
The test system of a further assay is Vibrio parahaemolyticus. Put plainly: Antimicrobial activity against Vibrio parahaemolyticus ATCC 33844 assessed as growth inhibition rate at 143.24 mg/l after 72 hr by spectrophotometry. The following applies: ATCC 33844, 72 h, read-out: GI.

As to `C=C1CC[C@@H]2[C@H]([C@@H]3[C@H](C)CC[C@@H]13)C2(C)C` [(-)-AROMADENDRENE II], the inhibition of growth at 143.24 µg/mL is 36.4% in the assay on Salmonella typhimurium; 72.3% in the assay with Bacillus cereus; 24.2% in the assay on Escherichia coli; 28% in the assay on Listeria monocytogenes; 61.5% with Staphylococcus aureus; 45.6% in the assay on Vibrio parahaemolyticus.
